# According to article PMC5071636 (Acta Pharmaceutica Sinica. B, 2016):
# Assays:
# [1] = test system: eEF2K; details: cited from earlier work
# [2] = test system: eEF2K in cells; details: cited from earlier work
# [3] = test system: eEF2 phosphorylation in MDA-MB-453 cells; test: Western blot of phospho-eEF2; format: cell-based, human
# How it was run: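 MDA-MB-453 grown in L15 with 10% FBS, 1 mmol/L pyruvate, 0.5 mg/mL geneticin, no CO2. Seeded at 2×10^5 cells/well; 24 h later given test compound at several concentrations for 6 h. Lysed in 2× SDS loading buffer, 95 °C 10 min, on 10% gels to PVDF, milk-blocked. Probed overnight at 4 °C for phospho-eEF2 Thr56 and eEF2, β-actin loading control. Fluorescent secondary read-out. Three independent experiments in duplicate, mean ±SEM.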
# [4] = test system: cells; details: at high concentrations; cited from earlier work
# [5] = test system: eEF2 phosphorylation in HCT116 cells; test: Western blot of phospho-eEF2 in HCT116 cells; format: cell-based, human; details: 6 h treatment
# [6] = test system: eEF2 phosphorylation in H1299 cells; test: Western blot of phospho-eEF2 in H1299 cells; format: cell-based, human; details: 6 h treatment
structure (smiles),measurement,setting,value
"CCCCCCCCCCCCCCCC[n+]1ccn(Cc2ccccc2)c1C.[I-] [NH125, 1-Benzyl-3-cetyl-2-methylimidazolium iodide]",effect on eEF2K activity in vitro,[1],inhibits eEF2K activity
same,effect on eEF2 phosphorylation in vivo,[2],promotes eEF2 phosphorylation
"c1cnc2sccc2c1 [Thieno [2,3-b] pyridine]",inhibitory effects on eEF2K in cells,[2],weak inhibitory effects
CCn1c(=O)c2cc(C(N)=O)c(N)nc2n(C2CC2)c1=O [A484954],effect on eEF2 phosphorylation (p-eEF2),"[3]; MDA-MB-453 cells, 6 h treatment",capable of inhibiting eEF2 phosphorylation
same,total protein level of eEF2,[3]; in the cell,not affected
same,cytotoxicity,[4],cytotoxic at high concentrations
same,potency on eEF2K in cells,[2],rather low potency
same,effect on eEF2 phosphorylation (p-eEF2),[5],capable of inhibiting eEF2 phosphorylation
same,effect on eEF2 phosphorylation (p-eEF2),[6],capable of inhibiting eEF2 phosphorylation
